In ChEMBL document CHEMBL1154295, “Potent and selective steroidal inhibitors of 17beta-hydroxysteroid dehydrogenase type 7, an enzyme that catalyzes the reduction of the key hormones estrone and dihydrotestosterone” (J Med Chem, 2009):

What was measured:
[1] = molecular target: T1, 3-keto-steroid reductase/17-beta-hydroxysteroid dehydrogenase 7 (Homo sapiens) (UniProt P56937); assay: Inhibition of human 17beta-HSD7 expressed in HEK293 cells assessed as inhibition of reduction of [14C]dihydrotestosterone into [14C]5alpha-androstane-3beta,17beta-diol at 3 uM after 18 hrs; format: cell-based
T1 sequence (whole entry): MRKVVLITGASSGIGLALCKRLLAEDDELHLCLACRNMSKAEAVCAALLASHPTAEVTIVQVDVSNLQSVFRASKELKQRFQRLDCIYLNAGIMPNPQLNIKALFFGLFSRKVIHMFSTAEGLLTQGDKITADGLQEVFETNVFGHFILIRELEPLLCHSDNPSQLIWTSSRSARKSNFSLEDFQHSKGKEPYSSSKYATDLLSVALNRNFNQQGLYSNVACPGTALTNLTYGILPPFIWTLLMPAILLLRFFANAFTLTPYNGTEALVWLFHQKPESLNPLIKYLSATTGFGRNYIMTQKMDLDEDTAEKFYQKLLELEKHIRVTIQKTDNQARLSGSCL
Summary of the method: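 Intact HEK-293 cells stably overexpressing h17β-HSD7 (pCMV-neo, G-418 selected) were plated at 500 000 cells/well in MEM with 10% fetal calf serum at 37 °C. Fresh medium received 15 000 cpm (~150 nM) [4-14C]-DHT plus ethanolic inhibitor, and cells were incubated 18 h. Steroids were extracted twice with diethyl ether. Assays were done in duplicate.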

[2] = molecular target: T1, 3-keto-steroid reductase/17-beta-hydroxysteroid dehydrogenase 7 (Homo sapiens); conditions: HEK293, at 0.3 µM
[3] = molecular target: T1, 3-keto-steroid reductase/17-beta-hydroxysteroid dehydrogenase 7 (Homo sapiens); conditions: HEK293, at 3 µM

| Structure (SMILES) | inhibition [1] [%] | inhibition [2] [%] | inhibition [3] [%] |
| --- | --- | --- | --- |
| CCCCCCCN(C)C1CC[C@H]2[C@@H]3CC[C@H]4NC(=O)CC[C@]4(C)[C@H]3CC[C@]12C (some centres not stated) | 69 |  |  |
| CCCCCCCCCCN(C=O)C1CC[C@H]2[C@@H]3CC[C@H]4NC(=O)CC[C@]4(C)[C@H]3CC[C@]12C (some centres not stated) | 69 |  |  |
| CCCCCCCN(C(=O)c1c(F)cccc1F)[C@H]1CC[C@H]2[C@@H]3CC[C@H]4N(C)C(=O)CC[C@]4(C)[C@H]3CC[C@]12C | 69 | 84 |  |
| CCCCCCCN(C=O)[C@H]1CC[C@H]2[C@@H]3CC[C@H]4N(C)C(=O)CC[C@]4(C)[C@H]3CC[C@]12C | 69 | 94 |  |
| CCCCCCCN(C(=O)c1ccc(F)cc1)[C@H]1CC[C@H]2[C@@H]3CC[C@H]4N(C)C(=O)CC[C@]4(C)[C@H]3CC[C@]12C | 69 | 84 |  |
| CC1(C)CC[C@@]2(CC[C@H]3[C@@H]4CC[C@H]5NC(=O)C=C[C@]5(C)[C@H]4CC[C@@]32C)OC1=O |  | 5 | 39.6 |
| CN(C(=O)NC1CCCCC1)[C@H]1CC[C@H]2[C@@H]3CC[C@H]4N(C)C(=O)CC[C@]4(C)[C@H]3CC[C@]12C |  | 12.2 | 16.3 |
| CN1C(=O)CC[C@]2(C)[C@H]3CC[C@@]4(C)[C@@H](CC[C@@]4(O)C#CC(C)(C)I)[C@@H]3CC[C@@H]12 |  | 20.2 | 72 |
| CC1(C)CC[C@@]2(CC[C@H]3[C@@H]4CCc5cc(OS(=O)(=O)c6ccccc6)ccc5[C@H]4CC[C@@]32C)OC1=O |  | 11.7 | 29.5 |
| CC(=O)C1CC[C@@]2(CC[C@H]3[C@@H]4CCc5cc(O)ccc5[C@H]4CC[C@@]32C)OC1=O (some centres not stated) |  | 2.1 | 14.8 |
| CCC[C@]1(O)CC[C@H]2[C@@H]3CC[C@H]4N(C)C(=O)CC[C@]4(C)[C@H]3CC[C@@]21C |  | 47.6 | 98.5 |
| C#C[C@]1(O)CC[C@H]2[C@@H]3CCc4cc(O)ccc4[C@H]3CC[C@@]21C |  | 8.3 | 3.4 |
| CCN(C(=O)c1ccccc1)[C@H]1CC[C@H]2[C@@H]3CC[C@H]4N(C)C(=O)CC[C@]4(C)[C@H]3CC[C@]12C |  | 63.4 | 99.4 |
| CN1C(=O)CC[C@]2(C)[C@H]3CC[C@]4(C)[C@@H](N(C(=O)c5ccccc5)c5ccccc5)CC[C@H]4[C@@H]3CC[C@@H]12 |  | 31.9 | 64.1 |
| CC(=O)[C@H]1CC[C@H]2[C@@H]3CCC4=CC(=O)CC[C@]4(C)[C@H]3CC[C@]12C |  | 7.3 | 19.1 |
| COC(=O)[C@H]1CC[C@H]2[C@@H]3CC=C4C=C(Cl)CC[C@]4(C)[C@H]3CC[C@]12C |  | 0.6 | 16.2 |
| C[C@]12CCC(=O)N[C@@H]1CC[C@@H]1[C@@H]2CC[C@]2(C)[C@@H](N(C(=O)c3ccccc3)c3ccccc3)CC[C@@H]12 |  | 24 | 64.1 |
| C[C@]12CC[C@](O)(Cc3ccccc3)C[C@@H]1CC[C@@H]1[C@@H]2CC[C@]2(C)C(=O)CC[C@@H]12 |  | 19.3 | 22.2 |
| CC(C)(C)NC(=O)[C@H]1CC[C@H]2[C@@H]3CC=C4C=C(Cl)CC[C@]4(C)[C@H]3CC[C@]12C |  | 13.4 | 56.8 |
| CCCCCN(C=O)[C@H]1CC[C@H]2[C@@H]3CC[C@H]4NC(=O)CC[C@]4(C)[C@H]3CC[C@]12C |  | 35.2 | 89.1 |
| CCCN(C=O)[C@H]1CC[C@H]2[C@@H]3CC[C@H]4N(C)C(=O)CC[C@]4(C)[C@H]3CC[C@]12C |  | 21.7 | 56.3 |

| Structure (SMILES) | inhibition [1] [%] | inhibition [2] [%] | inhibition [3] [%] |
| --- | --- | --- | --- |
| CN1C(=O)CC[C@]2(C)[C@H]3CC[C@]4(C)[C@@H](N(C(=O)NC5CCCCC5)C5CC5)CC[C@H]4[C@@H]3CC[C@@H]12 |  | 8.4 | 54.7 |
| CC1(C)CC[C@@]2(CC[C@H]3[C@@H]4CCc5cc(O)c(C(N)=O)cc5[C@H]4CC[C@@]32C)OC1=O |  | 7.9 | 23.8 |
| CC(C)(C#N)c1cc(Cn2cncn2)cc(C(C)(C)C#N)c1 |  | 6.5 | 0.3 |
| C[C@]12CCC(=O)N[C@@H]1CC[C@@H]1[C@@H]2CC[C@]2(C)[C@@H](N3CCC3=O)CC[C@@H]12 |  | 15.4 | 20.3 |
| C[C@]12CC[C@@H](O)C[C@H]1CC[C@@H]1[C@@H]2CC[C@]2(C)[C@@H](O)CC[C@@H]12 |  | 2.9 | 6 |
| CN1C(=O)CC[C@]2(C)[C@H]3CC[C@]4(C)[C@@H](N(C=O)Cc5ccccc5)CC[C@H]4[C@@H]3CC[C@@H]12 |  | 31.6 | 77.6 |
| CC(=O)S[C@@H]1CC2=CC(=O)CC[C@]2(C)[C@H]2CC[C@@]3(C)[C@@H](CC[C@@]34CCC(=O)O4)[C@H]12 |  | 7.2 | 7.5 |
| CCCCN(C)C(=O)C[C@@H]1Cc2cc(O)ccc2[C@H]2CC[C@@]3(C)[C@@H](CC[C@@]34CCC(=O)O4)[C@H]12 |  | 17.1 | 15.5 |
| CCCN(CC1C2CC3CC(C2)CC1C3)C[C@@]1(O)CC[C@@]2(C)[C@@H](CC[C@@H]3[C@@H]2CC[C@]2(C)C(=O)CC[C@@H]32)C1 (some centres not stated) |  | 29 | 18.8 |
| O=c1cc(-c2ccccc2)oc2cc(O)cc(O)c12 |  | 6.8 | 5.1 |
| C[C@]12C[C@H](O)[C@H]3[C@@H](CCC4=CC(=O)CC[C@@]43C)[C@@H]1CC[C@@H]2C(=O)CO |  | 8.1 | 14.9 |
| CN1C(=O)CC[C@]2(C)[C@H]3CC[C@]4(C)[C@@H](Nc5ccc([N+](=O)[O-])c(C(F)(F)F)c5)CC[C@H]4[C@@H]3CC[C@@H]12 |  | 66.1 | 100 |
| CCCNC(=O)N(C1CC1)[C@H]1CC[C@H]2[C@@H]3CC[C@H]4N(C)C(=O)CC[C@]4(C)[C@H]3CC[C@]12C |  | 12.9 | 41.5 |
| C[C@]12CCC(=O)C=C1CC[C@@H]1[C@@H]2CC[C@@]2(C)[C@H]1CC[C@]2(O)C(=O)CO |  | 9.8 | 0 |
| CC1(C)CC[C@@]2(CC[C@H]3[C@@H]4CCc5c(cc(Cl)c(O)c5Cl)[C@H]4CC[C@@]32C)OC1=O |  | 20.2 | 37 |
| CN(C)C(=O)c1ccc2c(c1)CC[C@@H]1[C@@H]2CC[C@@]2(C)[C@H]1CC[C@@]21CCC(C)(C)C(=O)O1 |  | 15.2 | 36.1 |
| C[C@]12CC[C@@H]3c4ccc(O)cc4CC[C@H]3[C@@H]1C[C@@H](CCBr)[C@@H]2O |  | 5.8 | 4.5 |
| CC1(C)CC[C@@]2(CC[C@H]3[C@@H]4CCc5cc(C(N)=O)ccc5[C@H]4CC[C@@]32C)OC1=O |  | 11.6 | 27 |
| C[C@]12CC[C@@H]3c4ccc(O)cc4CC[C@H]3[C@@H]1CC[C@@]21CCC(=O)O1 |  | 3.9 | 3.1 |
| C[C@]12CC[C@@H]3c4ccc(O)cc4CC[C@H]3[C@@H]1CC[C@@H]2O |  | 1.1 | 0 |
| CC1(C)CC[C@@]2(CC[C@H]3[C@@H]4CCc5cc(C#N)ccc5[C@H]4CC[C@@]32C)OC1=O |  | 23.8 | 34.6 |
